Measured values collected from several papers.
Compare with care: the assays were run in different laboratories.
Target: Serine/threonine-protein kinase PLK4 (PLK4, Homo sapiens, UniProt O00444)
Residues used in one study (O00444 1-970): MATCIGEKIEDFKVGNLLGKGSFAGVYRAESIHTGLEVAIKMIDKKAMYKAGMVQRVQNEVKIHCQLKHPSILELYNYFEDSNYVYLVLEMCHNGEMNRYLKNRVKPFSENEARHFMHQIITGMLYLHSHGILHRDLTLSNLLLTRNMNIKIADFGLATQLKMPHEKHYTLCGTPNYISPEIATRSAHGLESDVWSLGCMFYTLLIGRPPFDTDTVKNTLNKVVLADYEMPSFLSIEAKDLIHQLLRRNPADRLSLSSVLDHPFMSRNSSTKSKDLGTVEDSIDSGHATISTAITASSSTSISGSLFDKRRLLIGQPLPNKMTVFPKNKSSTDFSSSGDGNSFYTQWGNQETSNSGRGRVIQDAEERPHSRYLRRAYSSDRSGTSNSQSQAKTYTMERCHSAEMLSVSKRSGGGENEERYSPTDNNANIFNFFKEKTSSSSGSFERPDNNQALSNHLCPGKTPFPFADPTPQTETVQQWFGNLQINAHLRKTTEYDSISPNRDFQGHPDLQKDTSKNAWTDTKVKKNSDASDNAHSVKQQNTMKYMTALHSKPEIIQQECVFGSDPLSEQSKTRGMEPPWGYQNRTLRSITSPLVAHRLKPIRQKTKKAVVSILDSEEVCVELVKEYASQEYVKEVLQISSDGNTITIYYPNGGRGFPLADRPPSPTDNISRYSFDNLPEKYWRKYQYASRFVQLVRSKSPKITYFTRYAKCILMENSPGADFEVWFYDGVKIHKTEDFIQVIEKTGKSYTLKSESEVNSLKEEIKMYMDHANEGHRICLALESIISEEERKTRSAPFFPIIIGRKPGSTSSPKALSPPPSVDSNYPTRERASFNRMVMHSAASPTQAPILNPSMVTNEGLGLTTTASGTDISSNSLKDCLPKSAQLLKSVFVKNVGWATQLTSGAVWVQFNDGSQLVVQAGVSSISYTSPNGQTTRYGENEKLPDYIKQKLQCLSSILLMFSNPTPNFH

For `CC(C)(C)c1nc(-c2cccc(NS(=O)(=O)c3c(F)cccc3F)c2F)c(-c2ccnc(N)n2)s1`, the remaining activity was 6% (enzyme activity; inhibitor; radiometric; 1 µM).
The remaining activity of `Cc1ccc(C(=O)Nc2ccc(CN3CCN(C)CC3)c(C(F)(F)F)c2)cc1C#Cc1cnc2cccnn12` is reported as 84% (enzyme activity; inhibitor; 23.5 nM).
For `CN(C)c1ncnc(-c2ccc3nc(Nc4cc(CN5CCN(C(=O)CC(F)(F)F)CC5)ccn4)[nH]c3c2)c1Cl`, the remaining binding was 76% (cell-free assay; competition with immobilised ligand; 1 µM).
The remaining activity of `Cc1sc(C(=O)NC2COC2)cc1-n1cc(NC(=O)Nc2c(F)cccc2Cl)cn1` is reported as 100% (enzyme activity; inhibitor; 10 µM).
For `CC(C)(O)[C@H]1CC[C@H](Nc2ccc3ncc(-c4cccc(C(F)(F)F)c4)n3n2)CC1`, the remaining activity was 101% (enzyme activity; inhibitor; 1 µM).
For `CC(C)(C)c1nc2c(s1)c1nc(N)ncc1c1ccc(NS(=O)(=O)c3c(F)cccc3F)c(F)c12`, the remaining activity was 44% (enzyme activity; inhibitor; radiometric; 1 µM).
`COc1cc(Cl)c(C(=O)N[C@@H](CN[C@H]2CC[C@@H](N)CC2)Cc2ccc(C#N)cc2)cc1-c1ccc(CN[C@H](C)c2ccc(C)cc2)o1` has a remaining activity of 83% (enzyme activity; inhibitor; 1 µM).
With `O=C(Nc1cnn(-c2csc(C(=O)NC3COC3)c2)c1)Nc1ccccc1Cl` the remaining activity was 88.2% (enzyme activity; inhibitor; 5 µM).
For `Nc1ncnc2occ(-c3ccc(NC(=O)Nc4cc(C(F)(F)F)ccc4F)cc3)c12`, the remaining signal was 0.55% (cell-free assay; inhibitor; 20 µM).
For `O=C(Nc1cccnn1)N1CC(C/C=C/c2cncc(Oc3ccc(C(F)(F)F)cn3)n2)C1`, the remaining binding was 98% (cell-free assay; competition with immobilised ligand; 1 µM).
With `COc1cc2nccc(Oc3ccc(NC(=O)Nc4ccc(F)cc4F)c(F)c3)c2cc1OC` the ΔTm was 5 to 10 °C (thermal stability; DSF; 10 µM).
For `Cc1ccc(C(=O)NCc2ccsc2)cc1C#Cc1cn(C(C)C)c2ncnc(N)c12`, the activity vs control was 75% (enzyme activity; inhibitor; 1 µM).
The inhibition of `CN1CC(Oc2cnc(C#N)cc2-c2ccn3nc(NC(=O)C4CC4)cc3c2)C1` is reported as -5% (enzyme activity; inhibitor; 1 µM).
